The list is not random: actives were taken first. Their share in the collection is about 6.9%.
PTK2B oligo ant: Pyk2 (human) oligomerization antagonism. Q293 cells, Pyk2 FERM NanoBiT luminescence; hits give low values. actives 0.83% (n = 99,000). Q14289. AID 1347419. z-score (the deposit names both 25 µM and 10 µM);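 active = Z-score of -3 or lower, scaled per plate to the spread of control and sample wells; inactive = z-score above -3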;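 note: negative z-score means lost luminescence so less FERM oligomerization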
Candida biofilm: kills Candida albicans biofilms | C. albicans biofilm + clotrimazole, Alamar Blue | inhibition, % at 6 µM | actives 0.14% (n = 85,000) | AID 834;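 active = inhibition above 20%; inactive = inhibition below 20%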;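 note: preformed 24 hr biofilms exposed to compound for 48 hr; 0% = biofilm without compound and 100% = blank killed by clotrimazole plus chlorhexidine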
PostGolgi ctrl: growth of the yeast control strain, post-Golgi counter-screen; actives 5% (n = 98,000); AID 738; inhibition, % at 10 µM; efflux-deficient yeast background strain, growth absorbance A615, 16 h
PostGolgi yeast: growth inhibition of a yeast mutant, post-Golgi transport screen; post-Golgi transport phenotypic cell assay; inhibition, % at 10 µM; actives 0.9% (n = 98,000);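 note: yeast cells grown in 1536-well plates; yeast grown about 18 h at 30C before absorbance read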
FAK inh: FAK (human) kinase inhibition. actives 0.84% (n = 97,000). Q05397. biochemical FAK kinase activity assay. inhibition, %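 (tested at 7 µM)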; in the data active = inhibition above about 19%;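 note: 0% = DMSO and 100% = reference compound high control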
Target sequence (Q05397 whole entry, looked up): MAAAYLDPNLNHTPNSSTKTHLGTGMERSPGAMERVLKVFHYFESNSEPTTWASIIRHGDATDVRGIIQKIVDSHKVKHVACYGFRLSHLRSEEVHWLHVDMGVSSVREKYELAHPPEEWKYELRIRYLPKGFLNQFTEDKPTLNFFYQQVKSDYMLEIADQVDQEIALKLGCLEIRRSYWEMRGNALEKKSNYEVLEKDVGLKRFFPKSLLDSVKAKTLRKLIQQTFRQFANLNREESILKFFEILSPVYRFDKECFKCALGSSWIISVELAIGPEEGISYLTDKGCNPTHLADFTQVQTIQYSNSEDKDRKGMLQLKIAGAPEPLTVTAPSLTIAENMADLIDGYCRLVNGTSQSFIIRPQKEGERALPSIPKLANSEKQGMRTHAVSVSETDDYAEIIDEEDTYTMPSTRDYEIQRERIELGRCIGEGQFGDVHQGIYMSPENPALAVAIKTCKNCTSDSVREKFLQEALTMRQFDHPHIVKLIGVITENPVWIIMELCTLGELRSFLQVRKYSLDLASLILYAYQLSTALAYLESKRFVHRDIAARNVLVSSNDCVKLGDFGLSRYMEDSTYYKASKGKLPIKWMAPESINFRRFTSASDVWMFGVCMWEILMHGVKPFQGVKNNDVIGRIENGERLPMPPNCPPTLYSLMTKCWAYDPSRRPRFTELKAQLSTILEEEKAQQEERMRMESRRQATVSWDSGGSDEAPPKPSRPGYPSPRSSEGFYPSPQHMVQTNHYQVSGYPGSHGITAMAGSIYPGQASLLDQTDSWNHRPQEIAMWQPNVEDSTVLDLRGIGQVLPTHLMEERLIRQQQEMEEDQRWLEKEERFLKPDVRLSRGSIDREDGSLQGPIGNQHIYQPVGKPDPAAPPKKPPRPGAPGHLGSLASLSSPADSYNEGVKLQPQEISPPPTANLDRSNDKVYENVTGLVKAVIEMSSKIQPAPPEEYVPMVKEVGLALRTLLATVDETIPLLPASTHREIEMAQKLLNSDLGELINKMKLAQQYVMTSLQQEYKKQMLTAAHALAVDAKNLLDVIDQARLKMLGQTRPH
Ecoli tolC: growth inhibitors of E. coli BW25113 tolC mutant; OD615; growth inhibition, % at 10 µM (by protocol); actives 2.2% (n = 65,000); AID 573;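 active = growth inhibition at or above a cutoff equal to the mean over every tested compound plus 3 SD, cut at about 60% in these data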;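 note: growth measured after 20 h incubation at 37 °C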
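Material: E. coli BW25113 ΔtolC::kan, tolC deletion mutant strain. Measure: percent growth inhibition. Schedule: 37 °C, 20 h exposure. Doses: single-point testing at 10 µM. Signal: A615 absorbance measurement. Buffer or medium: kanamycin-containing LB broth (50 µg/mL).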
FAK inh conf: FAK (human) inhibition confirmed. shares compounds with FAK inh. FAK kinase biochemical inhibition assay. inhibition, % at 7 µM. actives 28% (n = 750). AID 794; in the data active = inhibition above about 19%
Numbers without * were called inactive; . = not tested or not shown. Cut-off read from the data, not from the text of the source, unless noted: active = inhibition above about 30%; inactive = the rest.

SMILES	PTK2B oligo ant	Candida biofilm	PostGolgi ctrl	PostGolgi yeast	FAK inh	Ecoli tolC	FAK inh conf
Cc1ncc([N+](=O)[O-])n1CC(O)CCl (centres undefined)	.	12	.	.	.	5	.
Oc1cccc(Nc2ncnc3ccccc23)c1	-0.09	10	2	4	23*	1	7
CCOc1cccc(C(=O)N(Cc2ccc(F)cc2)C2CCS(=O)(=O)C2)c1 (centres undefined)	0.01	0	1	-2	0	-7	.
Cc1ccc(NC(=O)COc2ccc(/C=N/NC(=O)CSCc3ccccc3)cc2)cc1	1	.	6	-3	20*	.	1
CCCSC1=N/C(=C\C=C\c2ccco2)C(=O)S1	0.01	8	3	-6	25*	16	5
Cc1ccc(C)c(C(=O)CSc2n[nH]c(-c3ccncc3)n2)c1	0.68	.	0	-1	30*	99*	12
CO/N=C(/CNC(=O)c1ccc(Cl)cc1Cl)c1ccc(Cl)cc1	0.52	.	18	2	-1	.	.
COc1ccccc1CNC(=O)COC(=O)c1cc(-c2ccco2)nc2ccccc12	0.95	.	17	-3	45*	.	24*
COc1cc(C2C3C(=O)N(c4ccc(F)cc4)C(=O)C3ON2c2ccccc2)ccc1O (centres undefined)	-0.5	0	-2	1	6	0	.
Cc1cc(OCC(=O)Nc2ccc(N3CCN(C(=O)c4ccco4)CC3)cc2)cc(C)c1Cl	-0.4	.	9	11	69*	.	22*
Oc1ccc(N=Cc2ccc(O)c(O)c2)cc1	0.78	.	-6	-3	22*	-9	2
CCCC(=O)Nc1nc2ccc3nc(C)sc3c2s1	0.05	0	19	1	16	11	.
Cc1ccc2[nH]c3c(c2c1)CN(C(=O)CN1c2ccc(F)cc2CCC1C)CC3 (centres undefined)	-1.1	1	32*	7	-3	.	.
CCOC(=O)N1CCN(C(=O)CSc2nnc(COc3ccc(Cl)cc3)o2)CC1	.	-1	6	-7	.	8	.
N#Cc1c2c(c(NCc3cccnc3)n3c1nc1ccccc13)CCC2	-0.71	0	12	0	0	.	.
CCN1CCN(c2ccc(NC(=O)c3cccc(OCc4ccccc4)c3)cc2)CC1	-0.62	9	0	-2	5	.	.
O=C1c2ccccc2C(=O)C1c1ccnc2ccccc12	-0.32	6	.	.	51*	.	34*
CCOc1cc(CNc2ccc(O)cc2)ccc1OCc1ccc(Cl)cc1Cl	0.17	.	19	-12	32*	.	-1
COc1cccc(NC(=O)CCc2nc(-c3ccccc3F)no2)c1	1.3	9	0	-13	-1	.	.
Cc1ccc(C(=O)COC(=O)c2ccc3c(c2)C(=O)N(c2cccc4ncccc24)C3=O)cc1C	0.29	.	2	4	39*	.	23*
O=c1[nH]c(Nc2ccccc2)cc2ccccc12	0.41	8	4	5	38*	15	35*
COc1ccc(C(=O)c2sc3nc(-c4ccccc4)ccc3c2N)cc1OC	1.3	.	2	1	59*	.	34*
CC(=O)c1ccc(N2CCC(c3cc(-c4ccc(Cl)cc4Cl)n[nH]3)CC2)c([N+](=O)[O-])c1	-3	.	4	15	1	.	.
COc1ccc(-c2ccc(SCC(=O)NCc3ccco3)nn2)cc1	0.98	6	-2	8	5	-10	.
Cc1ccc(C(=O)Nc2cccc(Oc3ccccc3)c2)o1	-0.33	6	7	-3	-1	.	.
SMILES	PTK2B oligo ant	Candida biofilm	PostGolgi ctrl	PostGolgi yeast	FAK inh	Ecoli tolC	FAK inh conf
CSc1ncc(Cl)c(C(=O)Nc2nnc(SC)s2)n1	-1.1	-2	29	-8	-1	12	.
O=C1c2ccccc2NC(c2ccc(O)cc2)N1Cc1ccco1 (centres undefined)	-0.64	-1	-10	-10	2	.	.
Cc1ccc(NS(=O)(=O)c2ccc(NC(=O)[C@@H]3CCCC[C@@H]3C(=O)O)cc2)c(C)c1	1.8	.	14	-3	0	.	.
Cc1cccn2c(=O)c3cc(C(=O)NCc4ccco4)c(=N)n(C(C)C)c3nc12	-0.94	-1	8	-5	0	0	.
O=C(Nc1ccc(S(=O)(=O)Nc2nccs2)cc1)c1cc(-c2ccccc2Cl)nc2ccccc12	-1.4	.	9	-1	-1	.	.
CN(C)c1ccc(-n2cc3c(=O)n(C)c(=O)n(C)c3c2)cc1	-0.63	3	21	1	27*	10	8
CN1C(=O)/C(=C/c2cn(CC(=O)N3CCCCC3)c3ccccc23)c2ccccc21	.	-2	52*	0	26*	.	28*
C=CCn1c(NC(=O)c2ccccc2Cl)c(C#N)c2nc3ccccc3nc21	-0.34	-2	14	4	20*	84*	6
COc1ccc(-n2nc(C(=O)NCC(=O)Nc3ccccn3)c3ccccc3c2=O)cc1Cl	0.39	.	3	-5	23*	.	45*
O=C(/C=C/c1ccccc1)Nc1ncn[nH]1	0.12	.	6	0	-10	.	.
CC(C)C(c1nnnn1C(C)(C)C)N1CCOCC1 (centres undefined)	0.09	0	3	9	8	.	.
CC(=O)CSc1nc(C(F)(F)F)cc(=O)n1-c1ccccc1	0.49	.	-4	-12	56*	.	-2
CC(C)(C)c1nc(SCC(=O)NCc2ccco2)c2ccccc2n1	0.41	.	29	3	38*	52	17
Nc1ccc(-c2nc3c(Cl)cc(N)cc3[nH]2)cc1	-0.81	9	5	0	25*	0	4
CN1CCN(c2ccc(Cl)cc2NC(=O)c2cccc(S(=O)(=O)N(C)C)c2)CC1	-0.02	4	7	-1	10	-1	.
CN(C)C(=O)c1ccc(NC(=O)c2cccnc2)cc1	-0.24	12	8	5	-1	7	.
CCc1nnc2n1N=C(c1ccc(-c3ccc(Cl)cc3Cl)o1)CS2	.	1	.	.	-7	-22	.
CSc1nc(N(C)CCO)c2sc3nc(-c4ccco4)c4c(c3c2n1)CCC4	0.6	.	-2	8	36*	.	-1
CCC(C)n1cnc2c(c1=O)c1nc3ccccc3nc1n2-c1ccc2c(c1)OCCO2 (centres undefined)	-0.71	1	3	-4	21*	-19	11
CCOC(=O)c1cnc2ccc(C)cc2c1Sc1ccccc1	-2	.	31*	3	22*	.	2
CCC(C)N1C(=O)/C(=C/c2c(NCCCOC(C)C)nc3c(C)cccn3c2=O)SC1=S (centres undefined)	-3.1*	6	26	21	-1	.	.
Cc1ccc(-n2c(N)c(C(=O)N3CCOCC3)sc2=S)cc1	0.47	-2	-2	5	0	5	.
O=c1oc2ccccc2n1CCn1c2ccccc2c2nc3ccccc3nc21	-3.1*	4	4	1	30*	-16	46*
O=C(CCS(=O)(=O)c1ccc(Br)cc1)N1CCN(c2ccc(Cl)cc2)CC1	-0.19	7	-4	0	1	.	.
O=C(NCc1ccccc1)c1ccc(Oc2ccc(C(=O)NCc3ccccc3)cc2)cc1	2.3	8	12	13	2	.	.
Cc1ccccc1C(=O)c1cccn1CC(=O)NCC1CCCO1 (centres undefined)	-0.15	6	19	-5	-2	-6	.

Screening results (PubChem BioAssay)
